What was measured:
Trypanosoma cruzi [1] = experiment: Trypanocidal activity against epimastigote forms of Trypanosoma cruzi Y assessed as reduction in viable parasites after 11 days by Neubauer chamber counting method; assay type: functional, organism-based; details: 264 h
Outline: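 Y-strain epimastigotes grown at 26 °C in LIT medium with 10% FBS, hemin, R9 and gentamycin. Seeded at 10^6 cells/well and exposed in triplicate to 1.23, 3.70, 11.11, 33.33 and 100 µg/mL inhibitor in DMSO. Incubated 11 days at 26 °C. Viable parasites counted in a Neubauer chamber against untreated culture. IC50 from non-linear regression; experiment run in duplicate.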

[2] = biological target: Cruzipain (Trypanosoma cruzi) (UniProt P25779); experiment: Inhibition of recombinant Trypanosoma cruzi cruzain using Z-Phe-Argaminomethylcoumarin as fluorogenic substrate preincubated at 100 uM for 10 mins before substrate addition by fluorimetry
Outline: (§1)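 Recombinant cruzain at 0.5 nM in 0.1 M sodium acetate pH 5.5 with 5 mM DTT and 0.01% Triton X-100. Compound pre-incubated with enzyme 10 min at a single screening concentration. […] Fluorescence followed 5 min at ex 340/em 440 nm. Activity relative to DMSO control; at least two independent experiments in triplicate.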

Cruzipain = Cruzipain (Trypanosoma cruzi, UniProt P25779); experiment: Inhibition of recombinant Trypanosoma cruzi cruzain using Z-Phe-Argaminomethylcoumarin as fluorogenic substrate preincubated for 10 mins before substrate addition by fluorimetry
Outline: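 IC50 against recombinant cruzain (0.5 nM) in 0.1 M sodium acetate pH 5.5, 5 mM DTT, 0.01% Triton X-100. At least seven inhibitor concentrations, each pre-incubated 10 min with enzyme. Z-FR-AMC at 2.5 µM, fluorescence ex 340/em 440 nm followed 5 min. Two independent experiments in triplicate, normalized to DMSO control.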

HepG2 = experiment: Cytotoxicity against human HepG2 cells after 48 hrs by; assay type: cell-based; details: HepG2, 48 h
Outline: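 HepG2 cells in supplemented Eagle's MEM, 3000 cells/well, plated onto predispensed compounds. Incubated 48 h at 37 °C, 80% humidity, 5% CO2. Viability read by CellTiter-Glo luminescence.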

Trypanosoma cruzi [3] = experiment: Antitrypanosomal activity against trypomastigote forms of Trypanosoma cruzi Y infected in LLC-MK2 cells assessed as reduction in viable parasites after 24 hrs by Neubauer chamber counting method; assay type: functional, organism-based; details: LLC-MK2, 24 h
Outline: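 Bloodstream trypomastigotes (Y strain) taken from supernatants of infected LLC-MK2 cells kept in RPMI-1640 with 10% FBS and gentamycin at 37 °C, 5% CO2. Plated at 4×10^5 cells/well with five concentrations of inhibitor in DMSO. Incubated 24 h at 37 °C, 5% CO2. Motile parasites counted in a Neubauer chamber. % inhibition taken against untreated cultures; IC50 from non-linear regression.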

[4] = biological target: Cruzipain (Trypanosoma cruzi) (UniProt P25779); experiment: Inhibition of recombinant Trypanosoma cruzi cruzain using Z-Phe-Argaminomethylcoumarin as fluorogenic substrate preincubated at 50 uM for 10 mins before substrate addition by fluorimetry; outline: as §1
[5] = biological target: Cruzipain (Trypanosoma cruzi) (UniProt P25779); experiment: Inhibition of recombinant Trypanosoma cruzi cruzain using Z-Phe-Argaminomethylcoumarin as fluorogenic substrate preincubated at 75 uM for 10 mins before substrate addition by fluorimetry; outline: as §1

Chain of Cruzipain (P25779 whole entry): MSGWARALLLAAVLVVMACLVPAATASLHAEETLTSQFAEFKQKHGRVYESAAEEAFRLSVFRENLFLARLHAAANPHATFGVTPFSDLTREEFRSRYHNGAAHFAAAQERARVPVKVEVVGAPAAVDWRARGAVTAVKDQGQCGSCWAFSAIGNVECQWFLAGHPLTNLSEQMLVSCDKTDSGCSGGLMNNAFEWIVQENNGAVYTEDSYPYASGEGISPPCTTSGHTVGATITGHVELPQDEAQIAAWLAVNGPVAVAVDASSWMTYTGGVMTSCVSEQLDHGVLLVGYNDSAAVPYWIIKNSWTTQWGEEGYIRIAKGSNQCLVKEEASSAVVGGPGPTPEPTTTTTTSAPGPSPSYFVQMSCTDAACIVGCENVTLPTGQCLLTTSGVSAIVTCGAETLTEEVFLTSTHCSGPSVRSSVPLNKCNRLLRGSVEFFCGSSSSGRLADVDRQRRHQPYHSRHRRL
Chain of Cruzipain (Trypanosoma cruzi) (P25779 123-467 limits assumed): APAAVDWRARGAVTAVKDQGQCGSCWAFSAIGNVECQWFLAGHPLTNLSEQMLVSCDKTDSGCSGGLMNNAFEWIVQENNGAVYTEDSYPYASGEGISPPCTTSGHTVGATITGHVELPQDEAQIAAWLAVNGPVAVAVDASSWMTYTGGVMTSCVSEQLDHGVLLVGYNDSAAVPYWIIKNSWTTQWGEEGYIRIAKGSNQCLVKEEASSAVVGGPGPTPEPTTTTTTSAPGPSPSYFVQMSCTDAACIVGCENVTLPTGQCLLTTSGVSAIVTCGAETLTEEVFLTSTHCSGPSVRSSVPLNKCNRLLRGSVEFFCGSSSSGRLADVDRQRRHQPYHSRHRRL

| SMILES | IC50 (Trypanosoma cruzi [1]) | inhibition [2] | IC50 (Cruzipain) | IC50 (HepG2) | IC50 (Trypanosoma cruzi [3]) | inhibition [4] | inhibition [5] |
| --- | --- | --- | --- | --- | --- | --- | --- |
| C/C(=N\Nc1nc(-c2ccc(Cl)cc2Cl)cs1)c1ccccn1 | 14.9 µM | 81% | 4.8 µM | 100 µM | 1.9 µM | – | – |
| O=[N+]([O-])c1ccc(-c2csc(N/N=C/c3ccccn3)n2)cc1 | 4.4 µM | 12% | – | 100 µM | 153 µM | – | – |
| C/C(=N\Nc1nc(-c2ccc(Cl)c(Cl)c2)cs1)c1ccccn1 | 5 µM | 89% | 0.4 µM | 100 µM | 3.1 µM | – | – |
| O=[N+]([O-])c1cccc(-c2csc(N/N=C/c3ccccn3)n2)c1 | 2.5 µM | 85% | 1.3 µM | 100 µM | 74.2 µM | – | – |
| C/C(=N\Nc1nc(-c2ccc3ccccc3c2)cs1)c1ccccn1 | 4.1 µM | 94% | 0.01 µM | 100 µM | 2 µM | – | – |
| C/C(=N\Nc1nc(-c2ccc(Br)cc2)c(C)s1)c1ccccn1 | 2.3 µM | 27% | – | 85.1 µM | 2.3 µM | – | – |
| C/C(=N/Nc1nc(-c2ccc(Cl)cc2)cs1)c1ccccn1 | 2.5 µM | -3% | – | 100 µM | 2.1 µM | – | – |
| C/C(=N\Nc1nc(-c2ccc(F)cc2)cs1)c1ccccn1 | 2.8 µM | 89% | 0.3 µM | 91.2 µM | 3.8 µM | – | – |
| Fc1ccc(-c2csc(N/N=C/c3ccccn3)n2)cc1 | 3.5 µM | – | – | 18.2 µM | 72.7 µM | 22% | – |
| C(=N\Nc1nc(-c2ccccc2)cs1)/c1ccccn1 | 8.3 µM | – | – | 100 µM | 5.4 µM | – | 9% |
| Clc1ccc(-c2csc(N/N=C/c3ccccn3)n2)c(Cl)c1 | 4.8 µM | – | – | 100 µM | 1.2 µM | – | 0% |
| Cc1ccc(-c2csc(N/N=C/c3ccccn3)n2)cc1 | 3.8 µM | 23% | – | 100 µM | 16.8 µM | – | – |
| N/C(S)=N/N=C/c1ccccn1 | 120 µM | 1% | – | – | 17.3 µM | – | – |
| C/C(=N\Nc1nc(-c2ccc([N+](=O)[O-])cc2)cs1)c1ccccn1 | 5.2 µM | – | – | 100 µM | 36.7 µM | – | 11% |
| COc1ccc(-c2csc(N/N=C(\C)c3ccccn3)n2)cc1 | 14.7 µM | 95% | 0.04 µM | 100 µM | 2.1 µM | – | – |
| COc1ccc(-c2csc(N/N=C/c3ccccn3)n2)cc1 | 5.6 µM | – | – | 100 µM | 4.8 µM | – | 20% |
| C/C(=N\Nc1nc(-c2ccccc2)cs1)c1ccccn1 | 2.7 µM | 93% | 1.3 µM | 91.2 µM | 1.1 µM | – | – |
| Clc1ccc(-c2csc(N/N=C/c3ccccn3)n2)cc1Cl | 4 µM | 21% | – | 100 µM | 1.2 µM | – | – |
| Brc1ccc(-c2csc(N/N=C/c3ccccn3)n2)cc1 | 2.2 µM | 86% | 9.5 µM | 100 µM | 2.2 µM | – | – |
| C/C(=N\Nc1nc(-c2ccc(Br)cc2)cs1)c1ccccn1 | 2.1 µM | -8% | – | 100 µM | 2.1 µM | – | – |
| Clc1ccc(-c2csc(N/N=C/c3ccccn3)n2)cc1 | 3.8 µM | – | – | 100 µM | 3.8 µM | – | -1% |
| C/C(=N\Nc1nc(-c2ccc(C)cc2)cs1)c1ccccn1 | 2.5 µM | 90% | 0.4 µM | 100 µM | 1.7 µM | – | – |
| Cc1sc(N/N=C/c2ccccn2)nc1-c1ccc(Br)cc1 | 18.3 µM | 10% | – | 100 µM | 2.6 µM | – | – |
| C(=N\Nc1nc(-c2ccc3ccccc3c2)cs1)/c1ccccn1 | 8.3 µM | 3% | – | 100 µM | 2.1 µM | – | – |
| C/C(=N\Nc1nc(-c2cccc([N+](=O)[O-])c2)cs1)c1ccccn1 | 2.4 µM | – | – | 100 µM | 3.9 µM | – | 10% |
| C/C(=N\NC(N)=S)c1ccccn1 | 4.5 µM | 5% | – | – | 2.8 µM | – | – |
